Where two headings read alike, the source gives them in different places.
What was measured:
CYP199A4 [1] = target: T1, CYP199A4 (Rhodopseudomonas palustris, UniProt Q2IU02); assay: Spin state shift; assay type: binding, Rhodopseudomonas palustris HaA2; conditions: WT CYP199A4, 50 mM Tris pH 7.4
T1 sequence (Q2IU02 1-410): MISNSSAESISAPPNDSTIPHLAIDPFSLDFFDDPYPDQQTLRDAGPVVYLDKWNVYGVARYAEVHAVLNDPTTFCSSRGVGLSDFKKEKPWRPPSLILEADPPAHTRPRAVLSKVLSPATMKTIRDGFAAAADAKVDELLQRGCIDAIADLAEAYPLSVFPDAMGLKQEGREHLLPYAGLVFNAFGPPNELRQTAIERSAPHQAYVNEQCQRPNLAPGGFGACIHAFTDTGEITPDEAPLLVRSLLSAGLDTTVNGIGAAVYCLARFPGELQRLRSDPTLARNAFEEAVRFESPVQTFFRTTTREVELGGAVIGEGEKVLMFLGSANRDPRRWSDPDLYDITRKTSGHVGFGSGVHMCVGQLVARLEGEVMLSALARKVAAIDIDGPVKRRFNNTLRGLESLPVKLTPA
How it was run: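 UV-visible spectra of CYP199A4 recorded at 30±0.5 °C after substrate addition. Percentage shift from low-spin to high-spin heme estimated to approximately ±5% by a previously described method.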

CYP199A4 [2] = target: T1, CYP199A4; assay: Dissociation constant determination by substrate binding titration; design: species or system Rhodopseudomonas palustris HaA2; conditions: WT CYP199A4, 50 mM Tris pH 7.4
How it was run: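 CYP199A4 at 0.5–1.5 μM in 50 mM Tris, pH 7.4, held at 30 °C. Substrate titrated in from 1, 10 or 100 mM ethanol stocks. Soret band peak-to-trough absorbance difference recorded over 700–250 nm. Percentage high-spin shift estimated to about ±5%. Kd fitted from the ΔA titration data.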

CYP199A4 [3] = target: T1, CYP199A4; assay: In vitro NADH oxidation activity assay; assay type: biochemical, Rhodopseudomonas palustris HaA2; conditions: for PFR (product formation rate): HaPuR:HaPux:CYP199A4 1:10:1, 0.5 μM CYP, 50 mM Tris pH 7.4; for Coupling (percentage of NADH utilized for the formation of products): WT CYP199A4
How it was run: (§1)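 Turnover run at 30 °C in oxygenated 50 mM Tris, pH 7.4, with 5 μM HaPux, 0.5 μM HaPuR and 0.5 μM CYP199A4 (WT or F298V). Started with substrate at 1 mM final. Product formation rate and coupling from quantified products. H2O2 by HRP/phenol/4-aminoantipyrine assay. Mean ±S.D., n≥3.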

CYP199A4 [4] = target: T1, CYP199A4; assay: Product distribution of enzyme-catalyzed oxidation by HPLC / GC-MS; assay type: biochemical, Rhodopseudomonas palustris HaA2
How it was run: (§2)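 Products of in vitro turnovers quantified by HPLC against product-standard calibrations. Sample: 132 μL reaction mix plus 2 μL of 10 mM 9-hydroxyfluorene in ethanol as internal standard (diphenylmethane for the isopropyl substrate), then 66 μL acetonitrile. Standards made by whole-cell E. coli oxidation or borohydride reduction, or estimated from the closest analogue. Derivatized samples identified by GC-MS on a DB-5 column.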

CYP199A4 [5] = target: T1, CYP199A4; assay: Hydrogen peroxide uncoupling, HRP/phenol/4-aminoantipyrine assay; assay type: biochemical, Rhodopseudomonas palustris HaA2; conditions: WT CYP199A4, HRP assay
How it was run: as §1

CYP199A4 [6] = target: T1, CYP199A4; conditions: WT CYP199A4, cited from earlier work; for shift to the high‐spin form of ferric CYP199A4: ref 9c, 14, 17; for HS (%), change in the heme spin state from low‐spin to high‐spin upon addition of substrate: reported previously
CYP199A4 [7] = target: T1, CYP199A4; conditions: WT CYP199A4; reported previously; cited from earlier work
CYP199A4 [8] = target: T1, CYP199A4; conditions: WT CYP199A4; reported previously; cited from earlier work; remark: listed apart in the source
F298V mutant of CYP199A4 [9] = assay: Spin state shift assay with F298V mutant; assay type: binding, Rhodopseudomonas palustris HaA2
F298V mutant of CYP199A4 [10] = assay: In vitro NADH oxidation activity assay with F298V mutant; assay type: biochemical, Rhodopseudomonas palustris HaA2
How it was run: as §1

F298V mutant of CYP199A4 [11] = assay: Product distribution of oxidation by F298V mutant; assay type: biochemical, Rhodopseudomonas palustris HaA2
How it was run: as §2

[12] = WT CYP199A4, min^−1 abbreviates nmol.nmol‐CYP^−1.min^−1
[13] = listed as 4‐n‐propylbenzoic acid

SMILES: O=C(O)c1ccc(C2CC2)cc1 [4‐cyclopropylBA, 4‐cyclopropylbenzoic acid]
- HS (%), change in the heme spin state from low‐spin to high‐spin upon addition of substrate (CYP199A4 [1]): ≥95%
- HS (%), change in the heme spin state from low‐spin to high‐spin upon addition of substrate (CYP199A4 [1]; listed as 4‐cyclopropylbenzoic acid): ≥ 95%
- Kd (CYP199A4 [2]): 280 ± 20 nM
- PFR (product formation rate) (CYP199A4 [3]): 170±22 nmol.nmol‐CYP^−1.min^−1
- Coupling (percentage of NADH utilized for the formation of products) (CYP199A4 [3]): 45±5%
- NADH oxidation rate (CYP199A4 [3]; [12]): 383 min⁻¹
- product formation rate (CYP199A4 [3]; [12]): 170 min⁻¹
- Cα–Cβ desaturation alkene product, share of total products (CYP199A4 [4]; WT CYP199A4, in vitro turnover): No desaturation was observed
- hydrogen peroxide uncoupling (CYP199A4 [5]): ≤ 2%

SMILES: CCc1ccc(C(=O)O)cc1 [4‐ethylBA, 4‐ethylbenzoic acid]
- shift to the high‐spin form of ferric CYP199A4 (CYP199A4 [6]): ≥ 95%
- HS (%), change in the heme spin state from low‐spin to high‐spin upon addition of substrate (CYP199A4 [6]): ≥95%
- Kd (CYP199A4 [7]): 340 ± 20 nM
- Coupling (percentage of NADH utilized for the formation of products) (CYP199A4 [8]): 64±4%
- NADH (frequency of NADH oxidation) (CYP199A4 [8]): 812±7 nmol.nmol‐CYP^−1.min^−1
- PFR (product formation rate) (CYP199A4 [8]): 525±88 nmol.nmol‐CYP^−1.min^−1

SMILES: CC(C)Cc1ccc(C(=O)O)cc1 [4‐isobutylBA, 4‐isobutylbenzoic acid]
- HS (%), change in the heme spin state from low‐spin to high‐spin upon addition of substrate (CYP199A4 [1]): >95%
- Kd (CYP199A4 [2]): 590 ± 30 nM
- PFR (product formation rate) (CYP199A4 [3]): 146±21 nmol.nmol‐CYP^−1.min^−1
- Coupling (percentage of NADH utilized for the formation of products) (CYP199A4 [3]): 41±5%
- product formation rate (CYP199A4 [3]; [12]): 146 min⁻¹

SMILES: CC(C)c1ccc(C(=O)O)cc1 [4‐isopropylBA, 4‐isopropylbenzoic acid]
- shift to the high‐spin form of ferric CYP199A4 (CYP199A4 [6]): ≥ 95%
- HS (%), change in the heme spin state from low‐spin to high‐spin upon addition of substrate (CYP199A4 [6]): ≥95%
- Kd (CYP199A4 [7]): 290 ± 10 nM
- Coupling (percentage of NADH utilized for the formation of products) (CYP199A4 [8]): 68±1%
- NADH (frequency of NADH oxidation) (CYP199A4 [8]): 325±36 nmol.nmol‐CYP^−1.min^−1
- PFR (product formation rate) (CYP199A4 [8]): 221±27 nmol.nmol‐CYP^−1.min^−1

SMILES: CCCCc1ccc(C(=O)O)cc1 [4‐n‐butylBA, 4‐n‐butylbenzoic acid]
- HS (%), change in the heme spin state from low‐spin to high‐spin upon addition of substrate (CYP199A4 [1]): 90%
- Kd (CYP199A4 [2]): 390 ± 40 nM
- PFR (product formation rate) (CYP199A4 [3]): 67±3 nmol.nmol‐CYP^−1.min^−1
- Coupling (percentage of NADH utilized for the formation of products) (CYP199A4 [3]): 40±1%
- product formation rate (CYP199A4 [3]; [12]): 67 min⁻¹
- unidentified minor product, share of total products (CYP199A4 [4]; WT CYP199A4, HPLC): < 2%
- Cα–Cβ desaturation alkene product, share of total products (CYP199A4 [4]; WT CYP199A4, in vitro turnover): 50%
- Cβ hydroxylation product, share of total products (CYP199A4 [4]; WT CYP199A4, in vitro turnover): did not generate any detectable product
- epoxide further oxidation product, share of total products (CYP199A4 [4]; WT CYP199A4, in vitro turnover): 2%

SMILES: CCCCCCCc1ccc(C(=O)O)cc1 [4‐n‐heptylBA, 4‐n‐heptylbenzoic acid]
- HS (%), change in the heme spin state from low‐spin to high‐spin upon addition of substrate (CYP199A4 [1]): ≥95%
- Kd (CYP199A4 [2]): 160 ± 30 nM
- PFR (product formation rate) (CYP199A4 [3]): 147±12 nmol.nmol‐CYP^−1.min^−1
- Coupling (percentage of NADH utilized for the formation of products) (CYP199A4 [3]): 53±2%
- product formation rate (CYP199A4 [3]; [12]): 147 min⁻¹
- Coupling (percentage of NADH utilized for the formation of products) (CYP199A4 [3]; listed as 4‐n‐heptylbenzoic acid): 53%
- epoxide further oxidation product, share of total products (CYP199A4 [4]; WT CYP199A4, in vitro turnover): 3%

SMILES: CCCc1ccc(C(=O)O)cc1 [4‐n‐propylBA, 4‐n‐propylbenzoic acid]
- HS (%), change in the heme spin state from low‐spin to high‐spin upon addition of substrate (CYP199A4 [1]): ≥95%
- HS (%), change in the heme spin state from low‐spin to high‐spin upon addition of substrate (CYP199A4 [1]; [13]): ≥ 95%
- Kd (CYP199A4 [2]): 540 ± 20 nM
- PFR (product formation rate) (CYP199A4 [3]): 594±72 nmol.nmol‐CYP^−1.min^−1
- Coupling (percentage of NADH utilized for the formation of products) (CYP199A4 [3]): 86±8%
- Coupling (percentage of NADH utilized for the formation of products) (CYP199A4 [3]; [13]): 86%
- epoxide further oxidation product, share of total products (CYP199A4 [4]; WT CYP199A4, in vitro turnover): 12%
- shift to the high‐spin form (F298V mutant of CYP199A4 [9]): ≥ 95%
- NADH oxidation rate (F298V mutant of CYP199A4 [10]): 378 ± 5 min⁻¹
- coupling efficiency (F298V mutant of CYP199A4 [10]): 71%
- Cβ hydroxylation product 4‐(2‐hydroxypropyl)benzoic acid (F298V mutant of CYP199A4 [11]): almost none
- metabolites arising from initial desaturation, share of total products (F298V mutant of CYP199A4 [11]): 73%

SMILES: CC(C)(C)c1ccc(C(=O)O)cc1 [4‐t‐butylBA, 4‐t‐butylbenzoic acid]
- shift to the high‐spin form of ferric CYP199A4 (CYP199A4 [6]): ≥ 95%
- HS (%), change in the heme spin state from low‐spin to high‐spin upon addition of substrate (CYP199A4 [6]): ≥95%
- Coupling (percentage of NADH utilized for the formation of products) (CYP199A4 [8]): 100±13%
- NADH (frequency of NADH oxidation) (CYP199A4 [8]): 227±4 nmol.nmol‐CYP^−1.min^−1
- PFR (product formation rate) (CYP199A4 [8]): 227±32 nmol.nmol‐CYP^−1.min^−1

Reference: paper PMC10100021 (Chemistry, an Asian Journal, 2022)
